Assay results: ChEMBL document CHEMBL4342467, “Discovery of a Novel Dual-Target Inhibitor of ERK1 and ERK5 That Induces Regulated Cell Death to Overcome Compensatory Mechanism in Specific Tumor Types” (J Med Chem, 2020)
Active and inactive are the calls of the source. The rule behind the calls is not given here.

Assays:
[1] = target: Mitogen-activated protein kinase 7 (Homo sapiens) (UniProt Q13164); assay: Inhibition of ERK5 in human MKN74 cells harboring ERK1/2 siRNA assessed as reduction in ERK5 phosphorylation at 1 uM by Western blot analysis; type: cell-based
Method in brief: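 MKN-74 cells were transfected with ERK1/2-specific siRNA or negative-control siRNA, then exposed to compound. ERK1/2, p-ERK1/2, ERK5 and p-ERK5 were read by immunoblotting, with GAPDH as loading control.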

HL-60 = assay: Antiproliferative activity against human HL60 cells assessed as reduction in cell viability measured after 24 hrs; type: functional, cell-based; conditions: HL-60, 24 h
MKN-74 = assay: Antiproliferative activity against human MKN74 cells assessed as reduction in cell viability measured after 24 hrs; type: functional, cell-based; conditions: MKN-74, 24 h
[2] = target: Mitogen-activated protein kinase 3 (Homo sapiens) (UniProt P27361); assay: Inhibition of ERK1 (unknown origin) at 1 uM by Z'-Lyte assay relative to control
HeLa = assay: Antiproliferative activity against human HeLa cells assessed as reduction in cell viability measured after 24 hrs; type: functional, cell-based
[3] = target: Mitogen-activated protein kinase 1 (Homo sapiens) (UniProt P28482); assay: Inhibition of ERK2 (unknown origin) at 1 uM by Z'-Lyte assay relative to control
[4] = target: Mitogen-activated protein kinase 7 (Homo sapiens) (UniProt Q13164); assay: Inhibition of ERK5 (unknown origin) at 1 uM by Z'-Lyte assay relative to control

Mitogen-activated protein kinase 7 (Homo sapiens), sequence (Q13164 2-816 limits assumed): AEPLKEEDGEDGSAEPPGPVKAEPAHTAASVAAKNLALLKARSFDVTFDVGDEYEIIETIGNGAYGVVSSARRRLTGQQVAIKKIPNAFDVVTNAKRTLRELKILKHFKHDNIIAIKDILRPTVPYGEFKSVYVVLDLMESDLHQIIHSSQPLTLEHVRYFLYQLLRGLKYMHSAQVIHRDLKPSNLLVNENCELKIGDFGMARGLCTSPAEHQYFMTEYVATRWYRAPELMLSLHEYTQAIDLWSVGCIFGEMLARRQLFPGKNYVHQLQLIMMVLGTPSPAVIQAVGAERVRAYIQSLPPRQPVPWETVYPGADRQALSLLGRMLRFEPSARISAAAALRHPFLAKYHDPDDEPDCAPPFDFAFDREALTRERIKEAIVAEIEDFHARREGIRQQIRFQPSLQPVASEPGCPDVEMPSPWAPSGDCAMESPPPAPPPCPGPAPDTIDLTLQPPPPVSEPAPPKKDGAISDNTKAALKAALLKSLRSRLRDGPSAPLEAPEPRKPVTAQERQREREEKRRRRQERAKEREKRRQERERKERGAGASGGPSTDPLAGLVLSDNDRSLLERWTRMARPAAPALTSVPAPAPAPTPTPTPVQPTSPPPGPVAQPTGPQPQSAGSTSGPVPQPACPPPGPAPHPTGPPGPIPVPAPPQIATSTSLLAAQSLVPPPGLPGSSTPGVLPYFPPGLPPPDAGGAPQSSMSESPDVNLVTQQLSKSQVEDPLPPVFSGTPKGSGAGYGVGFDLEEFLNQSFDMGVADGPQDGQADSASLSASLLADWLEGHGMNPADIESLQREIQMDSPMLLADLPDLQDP
Mitogen-activated protein kinase 1 (Homo sapiens), sequence (P28482 whole entry): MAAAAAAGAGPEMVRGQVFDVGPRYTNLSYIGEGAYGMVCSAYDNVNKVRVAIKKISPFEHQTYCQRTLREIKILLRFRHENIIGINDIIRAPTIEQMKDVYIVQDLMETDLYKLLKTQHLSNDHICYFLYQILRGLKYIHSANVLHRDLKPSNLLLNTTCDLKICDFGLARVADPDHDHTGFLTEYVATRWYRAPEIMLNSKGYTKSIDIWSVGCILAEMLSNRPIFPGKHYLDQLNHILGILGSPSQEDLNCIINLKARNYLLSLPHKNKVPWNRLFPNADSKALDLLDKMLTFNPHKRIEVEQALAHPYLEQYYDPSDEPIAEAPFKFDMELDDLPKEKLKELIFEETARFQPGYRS
Mitogen-activated protein kinase 3 (Homo sapiens), sequence (P27361 whole entry): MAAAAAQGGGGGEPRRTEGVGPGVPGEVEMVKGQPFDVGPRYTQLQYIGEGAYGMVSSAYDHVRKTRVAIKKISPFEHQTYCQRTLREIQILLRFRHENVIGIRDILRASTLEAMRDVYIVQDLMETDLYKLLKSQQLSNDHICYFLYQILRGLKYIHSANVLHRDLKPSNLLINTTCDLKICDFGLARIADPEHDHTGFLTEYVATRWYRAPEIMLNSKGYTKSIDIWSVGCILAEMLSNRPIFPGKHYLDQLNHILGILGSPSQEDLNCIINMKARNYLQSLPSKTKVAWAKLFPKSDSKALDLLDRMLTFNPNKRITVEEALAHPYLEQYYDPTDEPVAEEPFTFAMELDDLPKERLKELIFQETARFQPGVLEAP

`CCOc1cc(N2CCC(O)CC2)ccc1Nc1ncc2c(n1)N(C)c1ccccc1C(=O)N2C` was tested, and the inhibition [1] was “Active”, the IC50 (HL-60) was 10.6 µM and the IC50 (MKN-74) was > 50 µM. For the same molecule, the inhibition [2] was < 50%, the IC50 (HeLa) was > 50 µM and the inhibition [3] was < 50%.

In the case of `O=C(Nc1ccc2[nH]nc(-c3ccncc3)c2c1)[C@@H]1CCN(CC(=O)N2CCN(c3ccc(-c4ncccn4)cc3)CC2)C1`, the inhibition [1] is reported as “inactive”, the IC50 (HL-60) is reported as 1.06 µM and the IC50 (MKN-74) is reported as > 50 µM. The inhibition [2] was 98.8%, the IC50 (HeLa) was > 50 µM and the inhibition [3] was 99.2%. For the same molecule, the inhibition [4] was < 50%.
